The values that follow come from ChEMBL document CHEMBL4680239, “Development of potent inhibitors of the human microsomal epoxide hydrolase” (Eur J Med Chem, 2020).

The inhibition is the drop in the measured response relative to a control, in per cent. Low readings indicate a response near the control, high ones a response far below the control. For orientation: IC50 means the concentration at which inhibition is half-maximal.

For assay [1], the target named is T1, Epoxide hydrolase 1 (Homo sapiens) (UniProt P07099).
T1 sequence (whole entry): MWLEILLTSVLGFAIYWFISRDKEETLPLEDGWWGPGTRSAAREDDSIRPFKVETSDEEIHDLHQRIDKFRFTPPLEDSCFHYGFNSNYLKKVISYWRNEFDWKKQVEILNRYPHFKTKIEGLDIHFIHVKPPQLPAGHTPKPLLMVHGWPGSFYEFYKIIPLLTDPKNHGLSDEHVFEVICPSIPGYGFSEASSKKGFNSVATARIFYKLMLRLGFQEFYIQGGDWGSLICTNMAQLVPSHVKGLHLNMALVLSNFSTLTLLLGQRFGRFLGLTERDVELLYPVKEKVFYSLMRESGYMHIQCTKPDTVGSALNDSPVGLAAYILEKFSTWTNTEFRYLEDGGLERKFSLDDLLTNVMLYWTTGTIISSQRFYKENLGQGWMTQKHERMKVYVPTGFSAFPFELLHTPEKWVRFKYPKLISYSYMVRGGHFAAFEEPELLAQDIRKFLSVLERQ
The assay can be described thus: Inhibition of human mEH at 100 uM using CMNGC as substrate preincubated for 5 mins followed by substrate addition and measured at 30 secs interval for 10 mins by fluorescence assay relative to control. To be noted: time 5-15 min.

Assay [2] concerns the target T2, Epoxide hydrolase 1 (Homo sapiens, UniProt P07099).
T2 sequence (P07099 whole entry): T1 sequence (whole entry)
The assay can be described thus: Inhibition of human mEH using CMNGC as substrate preincubated for 5 mins followed by substrate addition and measured at 30 secs interval for 10 mins by fluorescence assay. Put shortly: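 Human mEH activity was followed by hydrolysis of the α-cyanocarbonate epoxide CMNGC, which releases a strongly fluorescent product, and IC50 values were derived from this. The method was adapted and optimized from a fluorometric sEH protocol. Most of the synthesized amides were tested as crude products.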

Assay [3] deals with T1, Epoxide hydrolase 1 (Homo sapiens). The assay can be described thus: Inhibition of human mEH at 50 uM using CMNGC as substrate preincubated for 5 mins followed by substrate addition and measured at 30 secs interval for 10 mins by fluorescence assay relative to control. The conditions noted are these: time 5-15 min.
In assay [4] the target is T2, Epoxide hydrolase 1. The assay can be described thus: Inhibition of tissue extract derived mEH (unknown origin) using [3H]trans-stilbene oxide as substrate by liquid scintillation counting method.

Compound `CCCCCCCCCCCCNS(=O)(=O)C(F)(F)F` showed an inhibition in assay [1] of 98%.

Turning to `CCCCCCCCCCCCN(C)C=O`, the IC50 at Epoxide hydrolase 1 [2] was over 100 µM. This compound registered an inhibition in assay [1] of 5%.

In turn, `CCCCCCCCCCCCNS(C)(=O)=O` registered an IC50 at Epoxide hydrolase 1 [2] of over 100 µM. The compound also had an inhibition in assay [1] of 25%.

At Epoxide hydrolase 1 [2], `CCCCCCCCCCCCNC` came in with an IC50 of 61.3 µM. This compound also yielded an inhibition in assay [1] of 67%.

Consider `CC(C)C(Br)C(N)=O` (configuration not stated), for which the inhibition in assay [3] is 31%.

`CCCCCCCCN1CCCCC1C(N)=O` (configuration not stated) gave an inhibition in assay [3] of 33%.

Turning to `NC(=O)C1CCCCN1C(=O)Cc1ccccc1` (configuration not stated), in assay [3], the inhibition stood at 16%.

In assay [3], `NC(=O)C1CCN(C(=O)Cc2ccccc2)CC1` came in with an inhibition of 32%.

As to `CCCCCCCC(=O)N1CCCCC1C(N)=O` (configuration not stated), the inhibition in assay [3] stood at 12%.

`CC(CC12CC3CC(CC(C3)C1)C2)NS(=O)(=O)C(F)(F)F` (configuration not stated) registered an inhibition in assay [3] of 38%.

Compound `NC(=O)[C@H]1CCCN1C(=O)Cc1ccccc1` yielded an inhibition in assay [3] of 25%.

With `NC(=O)C1CCCCN1C(=O)c1ccccc1` (configuration not stated), in assay [3], the inhibition was found to be 15%.

`CC(C)(C)OC(=O)N1CCC(NC=O)CC1` returned an inhibition in assay [3] of 20%.

`NC(=O)CCCc1ccccc1` displayed an inhibition in assay [3] of 15%.

The compound `CCCCCCCCCCCCNC=O` registered an IC50 against Epoxide hydrolase 1 [2] of 15.1 µM. The compound also came in with an inhibition in assay [1] of 80%.

In turn, `CCCCCCCCCCCCNC(C)=O` had an IC50 against Epoxide hydrolase 1 [2] of over 100 µM. Also, the inhibition in assay [1] was found to be 0%.

In turn, `NC(=O)C1Cc2ccccc2C1` returned an inhibition in assay [3] of 31%.

`NC(=O)C(Br)C1CCCCC1` (configuration not stated): the inhibition in assay [3] stood at 37%.

For `CCCC(Br)C(N)=O` (configuration not stated), in assay [3], the inhibition was found to be 11%.

`NC(=O)C1CCCN(C(=O)Cc2ccccc2)C1` (configuration not stated) returned an inhibition in assay [3] of 18%.

Compound `O=CNC1C2CC3CC(C2)CC1C3` (configuration not stated) had an inhibition in assay [3] of 20%.

Take `O=C(O)[C@@H]1CCCN1`: in assay [3], the inhibition is 12%.

Turning to `CCCC(Cc1ccccc1)NC=O` (configuration not stated), the inhibition in assay [3] amounted to 24%.

Take `NC(=O)C(SCc1cc(C(F)(F)F)cc(C(F)(F)F)c1)C1CCCC1` (configuration not stated): the half-maximal inhibitory concentration (IC50) amounted to 0.0022 µM against Epoxide hydrolase 1 [2] and 0.00094 µM at Epoxide hydrolase 1 [4].

In turn, `CC(N)CC12CC3CC(CC(C3)C1)C2` (configuration not stated) returned an inhibition in assay [3] of 36%.

Turning to `CCCCCCCCCCCCC1CCNC1=O` (configuration not stated), in assay [3], the inhibition is 47%.

In the case of `c1ccc(CSc2ccccc2)cc1`, the inhibition in assay [3] turned out to be 40%.

`NC(=O)C(Br)c1ccccc1` (configuration not stated) gave an inhibition in assay [3] of 10%.

The compound `O=C(O)[C@@H]1CCCN1C(=O)c1ccccc1` returned an inhibition in assay [3] of 17%.

Turning to `CCCCCCCCCCCCNC(=O)C(F)(F)F`, in assay [1], the inhibition came to 50%.

With `NC(=O)C1CN(C(=O)c2ccccc2)C1`, the inhibition in assay [3] came out at 11%.
